proCasp3 act: activators of human procaspase-3. activation, % at 8.5 µM. P42574. recombinant procaspase-3 D3A, Ac-DEVD-pNA absorbance 405 nm. actives 0.11% (n = 330,000);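 active = activation above the mean of all tested compounds plus 3 SD, cut at about 21% in these data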;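 note: 0% = DMSO alone and 100% = DMSO wells spiked with extra 5 µM PC-3 D3A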
Target sequence (P42574 whole entry D9A/D28A/D175A): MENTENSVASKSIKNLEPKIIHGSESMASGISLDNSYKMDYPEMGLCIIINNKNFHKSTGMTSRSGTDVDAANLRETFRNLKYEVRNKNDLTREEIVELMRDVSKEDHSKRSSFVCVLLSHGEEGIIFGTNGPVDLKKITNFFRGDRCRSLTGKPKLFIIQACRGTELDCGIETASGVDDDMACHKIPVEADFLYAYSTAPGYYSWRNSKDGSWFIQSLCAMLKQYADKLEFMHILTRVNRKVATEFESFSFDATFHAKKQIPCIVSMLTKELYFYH
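Evaluation: percent activation relative to control range; Material: Procaspase-3 D3A mutant, all three cleavage aspartates alanine; Compound: single dose, 8.5 µM nominal compound, 0.8% DMSO; Replication: one well per compound; Signal: absorbance at 405 nm, 0 and 120 min; Schedule: 1 h preincubation plus 2 h reaction at 25 °C.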
CHT allo act: human CHT allosteric activation; CHT-expressing cells, membrane potential dye, choline EC20; stronger effect = higher value; LV-AA mutant CHT in HEK293 cells; B-score at 10 µM; actives 0.49% (n = 310,000); AID 488977;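 active = initial fluorescence not abnormally high and integrated response B-score, plate-corrected, over 3 SD above library mean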
CHT block: inhibits the human high affinity choline transporter; B-score at 10 µM; Q9GZV3; actives 0.86% (n = 310,000); CHT-expressing cells, membrane potential dye, choline response; stronger effect = lower value;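 active = B-score over 3 SD under the library average, and starting fluorescence ratio not unusually high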;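 note: choline stimulus applied at its EC90 after an EC20 pre-addition; B-score computed on integrated fluorescence ratio after choline addition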
proCasp7 act: counter-screen: procaspase-7 (human) activation | P55210 | recombinant procaspase-7, Ac-DEVD-pNA absorbance 405 nm; D23A/D198A/D206A triple mutant, cannot self-cleave; scale: DMSO 0, 5 µM enzyme 100 | activation, % at 8.5 µM | actives 0.093% (n = 330,000);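 active = percent activation above the screen-wide mean plus 3 SD, cut at about 25% in these data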
Target sequence (P55210 whole entry D23A/D198A/D206A): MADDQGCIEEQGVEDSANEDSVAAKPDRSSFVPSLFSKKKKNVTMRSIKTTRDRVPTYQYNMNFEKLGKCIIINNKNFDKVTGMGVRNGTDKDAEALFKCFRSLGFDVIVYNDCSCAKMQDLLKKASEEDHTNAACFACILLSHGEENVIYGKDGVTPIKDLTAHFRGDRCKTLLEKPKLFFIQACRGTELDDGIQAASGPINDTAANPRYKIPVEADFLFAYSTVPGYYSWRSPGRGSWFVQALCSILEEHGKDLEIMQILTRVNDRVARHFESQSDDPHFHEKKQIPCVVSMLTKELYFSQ
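Material: Procaspase-7 triple mutant (PC-7 D3A) | Quantity: 2 µM procaspase-7 mutant as dispensed | Reagent: DEVD-pNA substrate | Times: 1 h preincubation, 2 h reaction | Technique: 405 nm absorbance of p-nitroaniline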
proCasp7 act trip: counter-screen for procaspase-3 activators: activators of human procaspase-7; 210 tested, under 10 active; recombinant procaspase-7, Ac-DEVD-pNA absorbance; asp23/198/206-to-Ala mutant, cannot self-cleave; activation, % at 8.5 µM; shares compounds with proCasp3 act;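 active = mean activation above a set limit taken from an earlier procaspase-7 screen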;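 note: 0% = DMSO wells and 100% = DMSO plus 5 µM procaspase-7 enzyme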
proCasp3 confirm: confirmation of human procaspase-3 activators; recombinant PC-3 D3A, Ac-DEVD-pNA absorbance 405 nm; 100% is higher-enzyme control; actives 10% (n = 210); shares compounds with proCasp3 act; activation, % at 8.5 µM; AID 488954;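 active = mean activation above a set limit carried over from the earlier primary screen, cut at about 22% in these data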
PC3 D3A act: activates human procaspase-3, dual activator counter-screen; shares compounds with proCasp7 act; recombinant PC-3 D3A, Ac-DEVD-pNA absorbance 405 nm; aspartates 9, 28, 175 changed to alanine; 100% = enzyme control; activation, % at 8.5 µM; AID 493114; 290 tested, under 10 active;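 active = mean percent activation across triplicates above a set limit taken from the earlier primary procaspase-3 screen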;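 note: 0% = DMSO wells and 100% = DMSO wells with 5 µM added PC-3 D3A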
Procasp7 act: activates human procaspase-7, confirming dual procaspase activators. shares compounds with proCasp7 act. activation, % at 8.5 µM. recombinant procaspase-7, Ac-DEVD-pNA absorbance 405 nm; D23A/D198A/D206A mutant that cannot self-cleave. AID 493115. 290 tested, under 10 active;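 active = mean activation above a set limit carried over from the earlier primary screen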;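 note: 0% = DMSO only and 100% = DMSO with added 5 µM PC-7 enzyme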
CHT inh conf: human CHT inhibition, confirmatory screen; shares compounds with CHT block; CHT-expressing cells, choline membrane potential dye; LV-to-AA substituted CHT, HEK293 cells; CHT activity remaining % of control (stronger effect = lower value), % at 10 µM; actives 70% (n = 2,400); AID 493221;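 active = choline transporter activity left, mean of duplicates at 10 µM, below buffer-only control mean minus 3 SD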;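 note: depolarization triggered by choline at its EC90 following an EC20 pre-addition; 0% = hemicholinium-3 full block and 100% = buffer-only control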
HEK293 CHT ctr: counter-screen for CHT inhibitors: effect in parental HEK293 cells | membrane potential ratio readout (active if shifted either direction beyond buffer ±3SD; no single direction) at 10 µM | actives 4% (n = 2,400) | membrane potential dye, choline response; active = decrease or increase beyond buffer ±3SD | shares compounds with CHT block;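 note: parental cells lack the transporter so any hit is non-specific; ratio is peak minus trough fluorescence over baseline after EC90 choline challenge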
CHT act confirm: confirmation of human choline transporter (CHT) activators; shares compounds with CHT allo act; CHT-expressing cells, membrane potential dye fluorescence (FDSS); % of choline EC20–EC90 response window; HEK293 expressing CHT LV-AA mutant; choline added at its EC20; activation, % at 10 µM; actives 91% (n = 2,500); AID 504833;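 active = primary screen active, with duplicate mean activation above negative control mean plus 3 SD, cut at about 11% in these data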
HEK293 MP dye: activity in parental HEK293 cells lacking CHT | shares compounds with CHT allo act | actives 62% (n = 2,500) | ratio readout change at 10 µM, hits read low | membrane potential dye fluorescence (FDSS); measured after EC20 choline addition;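 active = duplicate-averaged ratio beyond 3 SD from buffer wells, up or down, though filed actives are nearly all decreases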
Numbers without * were called inactive; i = inactive; . = not tested or not shown. Most compounds without a hit are left out; they make up all but 1.3% or so of the library.

SMILES	proCasp3 act	CHT allo act	CHT block	proCasp7 act	PC3 D3A act	Procasp7 act	others
COc1ccc(/C=N/NC(=O)c2sc3nc(C)cc(C)c3c2N)cc1	18.9	i	i	48.8*	-28.4	-34.9
Cc1onc(-c2c(F)cccc2Cl)c1C(=O)Nc1nccs1	2.3	i	i	-6.5	.	.
N#C/C(=N\Nc1ccccc1)C(N)=S	-11.3	i	i	-22.9	.	.
COc1cc(/C=C2/SC(=S)N(c3c(C)n(C)n(-c4ccccc4)c3=O)C2=O)ccc1O	-23.7	i	i	-27.4	.	.
CC(=O)Nc1ccc(O)c(-c2nc3ccccc3s2)c1	8.5	i	i	35.8*	-0.2	-0.9
COc1ccc(CN(C)C(C)C(=O)Nc2cccc3ccccc23)cc1 (stereo unspecified)	2.2	i	i	-2.4	.	.	CHT act confirm=3.6;HEK293 MP dye=i
O=C(Cn1c(=O)c2ccccc2n(CC(=O)N2CCCCC2)c1=O)N1CCCCC1	-3.7	i	i	-8.1	.	.
CCn1c(=O)c2sccc2n(Cc2ccc(C)cc2)c1=O	7.5	i	i	-5.6	.	.
Cc1cccc(C2=NN(c3ccc(Br)cc3)[C@@H](C(=O)N3CCOC3=O)[C@@H]2c2ccccc2)c1	20.2	.	.	32.1*	-29.8	-33.4
CCOP(=O)(OCC)c1nc(-c2cccc3ccccc23)oc1NCCc1ccc(OC)cc1	21.8*	i	i	29.5*	-28.3	-36.0
CCC1CCC(C(=O)NC(C(=O)NCCN2CCOCC2)C(C)C)CC1 (stereo unspecified)	10.7	i	i	-8.8	.	.
CCCCCCCCN1[C@@H](CC(=O)O)c2ccc(C(F)(F)F)cc2S1(=O)=O	40.1*	i	-6.1*	-1.0	.	.	proCasp7 act trip=0.9;proCasp3 confirm=3.1;CHT inh conf=64.7%*;HEK293 CHT ctr=i
CC1CCN(CCCNC(=O)COc2cc(=O)n(C)c3ccccc23)CC1	38.1*	i	i	3.8	.	.	proCasp7 act trip=1.3;proCasp3 confirm=4.8;CHT act confirm=42.9*;HEK293 MP dye=-32.9*
Cc1ccc(NC(=O)N2CCCC(c3nc(-c4ccc(F)cc4)no3)C2)cc1 (stereo unspecified)	-1.6	i	i	-1.0	.	.
O=C(NCCN1CCCC1)C1CCC(=O)N(CCCN2CCOCC2)C1 (stereo unspecified)	0.1	i	i	44.8*	0.8	0.5
Cc1ccc2nc3c(cc2c1)c(NC(=O)c1ccco1)nn3CC(C)C	52.2*	i	i	63.9*	-29.0	-34.2
COC(=O)C1=C(C)NC(C)=C(C(=O)OC)C1c1ccc(OC(=O)c2oc3ccccc3c2C)c(OC)c1	35.4*	i	i	81.1*	4.2	5.3
O=C(Cn1c2ccccc2c(=O)c2ccccc21)Nc1cccc(F)c1	49.8*	i	i	93.0*	-28.4	-37.8
O=C(Nc1ccc(O)c(-c2nc3ccccc3s2)c1)C1=COCCO1	-0.9	i	i	31.9*	1.6	1.1
O=c1[nH]c(N/N=C/c2ccc(O)cc2)nc2ccccc12	27.4*	i	i	34.2*	-2.0	-0.9
CCOCc1c(C(=O)OCC(=O)NCc2ccc(F)cc2)oc2ccccc12	3.6	.	.	0.9	.	.
C/C(=N\N=C(N)N)c1cc(Cl)ccc1Cl	12.0	i	i	12.8	.	.
C[C@@H]1C(c2cccc(Cl)c2)=NN(c2ccc(Br)cc2)[C@H]1C(=O)N1CCOC1=O	21.9*	.	.	28.7*	-30.1	-36.0
COc1ccc(CN2CCc3c([nH]c4ccccc34)C2)cc1Br	1.9	i	i	-3.9	.	.
Cc1ccc2sc(NC(=O)CSc3nc(C)cc(C)c3C#N)nc2c1	18.1	i	i	42.1*	-29.8	-36.1
SMILES	proCasp3 act	CHT allo act	CHT block	proCasp7 act	PC3 D3A act	Procasp7 act	others
COc1ccc(CCNC(=O)C2CCN(S(=O)(=O)c3ccc(F)cc3)CC2)cc1	-3.0	i	i	-0.6	.	.
Cc1ccccc1NC(=O)c1cnn(-c2ccccc2)c1C	4.2	i	i	34.5*	1.4	1.2
CCOc1ccc(NC(=O)CSc2nnc(CNC(=O)c3ccco3)o2)cc1	6.3	i	i	-0.1	.	.
Cc1c(Cc2ccccc2)c(=O)oc2cc(O)cc(O)c12	20.7	i	i	25.7*	-28.4	-34.0
O=C(CSc1ccncc1)Nc1ccc2ccccc2c1	10.4	i	i	11.3	.	.
OCCOc1cccc(CN2CCC(CO)(CCOc3ccccc3)CC2)c1	25.3*	i	-10.2*	5.6	.	.	proCasp7 act trip=2.0;proCasp3 confirm=4.6;CHT inh conf=i;HEK293 CHT ctr=i
N#Cc1c2c(c(Nc3ccccc3)n3c1nc1ccccc13)CCC2	10.6	i	i	61.2*	3.8	0.9
N#Cc1ccc(CSc2nnc(NC(=O)CCc3nc4ccccc4c(=O)[nH]3)s2)cc1	-6.5	i	i	-3.8	.	.
CCCCCC(=O)Nc1sc(C)c(C)c1C#N	4.0	i	i	-13.1	.	.
C[C@@H]1C(c2cccc(Cl)c2)=NN(c2ccccc2)[C@H]1C(=O)N1CCOC1=O	6.9	.	.	30.3*	-30.1	-36.5
COc1ccccc1N1CCN(C(=O)C2CCCN(c3ncnc4c3nc3n4CCCCC3)C2)CC1 (stereo unspecified)	10.9	i	i	1.7	.	.
